# Assay results reported in ChEMBL document CHEMBL4270612, “Discovery of dual GyrB/ParE inhibitors active against Gram-negative bacteria” (Eur J Med Chem, 2018).
# Assays:
# Pseudomonas aeruginosa [1] = test: Antibacterial activity against Pseudomonas aeruginosa ARC003 after 24 hrs by broth microdilution method; assay type: functional; details: ARC003, 24 h
# In short: (§1)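 Broth microdilution per CLSI. Bacterial suspension adjusted to 1×10^6 CFU/mL in cation-adjusted Mueller–Hinton broth and mixed 1:1 with 2-fold serial compound dilutions. Final DMSO 2.5% v/v. Plates incubated at 35 °C with shaking at 140 rpm for 24 h.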
# Pseudomonas aeruginosa [2] = test: Antibacterial activity against Pseudomonas aeruginosa ARC3504 after 24 hrs by broth microdilution method; assay type: functional; details: ARC3504, 24 h; in short: as §1
# Pseudomonas aeruginosa [3] = test: Antibacterial activity against Pseudomonas aeruginosa ARC3505 after 24 hrs by broth microdilution method; assay type: functional; details: ARC3505, 24 h; in short: as §1
# Pseudomonas aeruginosa [4] = test: Antibacterial activity against Pseudomonas aeruginosa ARC3506 after 24 hrs by broth microdilution method; assay type: functional; details: ARC3506, 24 h; in short: as §1
# Pseudomonas aeruginosa [5] = test: Antibacterial activity against Pseudomonas aeruginosa ARC3509 after 24 hrs by broth microdilution method; assay type: functional; details: ARC3509, 24 h; in short: as §1
# Pseudomonas aeruginosa [6] = test: Antibacterial activity against Pseudomonas aeruginosa ARC3606 after 24 hrs by broth microdilution method; assay type: functional; details: ARC3606, 24 h; in short: as §1
# Pseudomonas aeruginosa [7] = test: Antibacterial activity against Pseudomonas aeruginosa ARC3607 after 24 hrs by broth microdilution method; assay type: functional; details: ARC3607, 24 h; in short: as §1
# Pseudomonas aeruginosa [8] = test: Antibacterial activity against Pseudomonas aeruginosa ARC3611 after 24 hrs by broth microdilution method; assay type: functional; details: ARC3611, 24 h; in short: as §1
# Pseudomonas aeruginosa [9] = test: Antibacterial activity against Pseudomonas aeruginosa ARC3612 after 24 hrs by broth microdilution method; assay type: functional; details: ARC3612, 24 h; in short: as §1
# Pseudomonas aeruginosa [10] = test: Antibacterial activity against Pseudomonas aeruginosa ARC3729 after 24 hrs by broth microdilution method; assay type: functional; details: ARC3729, 24 h; in short: as §1
# Pseudomonas aeruginosa [11] = test: Antibacterial activity against Pseudomonas aeruginosa ARC3916 after 24 hrs by broth microdilution method; assay type: functional; details: ARC3916, 24 h; in short: as §1
# Pseudomonas aeruginosa [12] = test: Antibacterial activity against Pseudomonas aeruginosa ARC4060 after 24 hrs by broth microdilution method; assay type: functional; details: ARC4060, 24 h; in short: as §1
# Acinetobacter baumannii [13] = test: Antibacterial activity against Acinetobacter baumannii ARC2674 after 24 hrs by broth microdilution method; assay type: functional; details: ARC2674, 24 h; in short: as §1
# Acinetobacter baumannii [14] = test: Antibacterial activity against Acinetobacter baumannii ARC2728 after 24 hrs by broth microdilution method; assay type: functional; details: ARC2728, 24 h; in short: as §1
# Acinetobacter baumannii [15] = test: Antibacterial activity against Acinetobacter baumannii ARC2779 after 24 hrs by broth microdilution method; assay type: functional; details: ARC2779, 24 h; in short: as §1
# Acinetobacter baumannii [16] = test: Antibacterial activity against Acinetobacter baumannii ARC2782 after 24 hrs by broth microdilution method; assay type: functional; details: ARC2782, 24 h; in short: as §1
# Acinetobacter baumannii [17] = test: Antibacterial activity against Acinetobacter baumannii ARC3485 after 24 hrs by broth microdilution method; assay type: functional; details: ARC3485, 24 h; in short: as §1
# Acinetobacter baumannii [18] = test: Antibacterial activity against Acinetobacter baumannii ARC3486 after 24 hrs by broth microdilution method; assay type: functional; details: ARC3486, 24 h; in short: as §1
# Acinetobacter baumannii [19] = test: Antibacterial activity against Acinetobacter baumannii ARC3489 after 24 hrs by broth microdilution method; assay type: functional; details: ARC3489, 24 h; in short: as §1
# Acinetobacter baumannii [20] = test: Antibacterial activity against Acinetobacter baumannii ARC3493 after 24 hrs by broth microdilution method; assay type: functional; details: ARC3493, 24 h; in short: as §1
# Acinetobacter baumannii [21] = test: (§2) Antibacterial activity against Acinetobacter baumannii ARC3495 after 24 hrs by broth microdilution method; assay type: functional; details: ARC3495, 24 h; in short: as §1
# Acinetobacter baumannii [22] = test: Antibacterial activity against Acinetobacter baumannii ARC3513 after 24 hrs by broth microdilution method; assay type: functional; details: ARC3513, 24 h; in short: as §1
# Acinetobacter baumannii [23] = test: Antibacterial activity against Acinetobacter baumannii ARC3515 after 24 hrs by broth microdilution method; assay type: functional; details: ARC3515, 24 h; in short: as §1
# Acinetobacter baumannii [24] = test: Antibacterial activity against Acinetobacter baumannii ARC3657 after 24 hrs by broth microdilution method; assay type: functional; details: ARC3657, 24 h; in short: as §1
# Acinetobacter baumannii [25] = test: Antibacterial activity against Acinetobacter baumannii ARC3658 after 24 hrs by broth microdilution method; assay type: functional; details: ARC3658, 24 h; in short: as §1
# Acinetobacter baumannii [26] = test: Antibacterial activity against Acinetobacter baumannii ARC3659 after 24 hrs by broth microdilution method; assay type: functional; details: ARC3659, 24 h; in short: as §1
# Acinetobacter baumannii [27] = test: Antibacterial activity against Acinetobacter baumannii ARC3882 after 24 hrs by broth microdilution method; assay type: functional; details: ARC3882, 24 h; in short: as §1
# Acinetobacter baumannii [28] = test: as §2; assay type: functional; details: ARC3495, 24 h; in short: as §1; remark: listed apart in the source
# Klebsiella pneumoniae = test: Antibacterial activity against Klebsiella pneumoniae ARC1865 after 24 hrs by broth microdilution method; assay type: functional; details: ARC1865, 24 h; in short: as §1
# Haemophilus influenzae = test: Antibacterial activity against Haemophilus influenzae ATCC 49247 after 24 hrs by broth microdilution method; assay type: functional; details: ATCC 49247, 24 h; in short: as §1
# Enterobacter cloacae = test: Antibacterial activity against Enterobacter cloacae ARC3528 after 24 hrs by broth microdilution method; assay type: functional; details: ARC3528, 24 h; in short: as §1
# Staphylococcus aureus [29] = test: Antibacterial activity against methicillin-resistant Staphylococcus aureus FQ-R after 24 hrs by broth microdilution method; assay type: functional
# In short: (§3)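 Broth microdilution per CLSI. Bacterial suspensions adjusted to 1×10^6 CFU/mL in cation-adjusted Mueller–Hinton broth, mixed 1:1 with 2-fold serial compound dilutions (final DMSO 2.5% v/v). Incubation 35 °C, 140 rpm, 24 h.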
# Staphylococcus aureus [30] = test: Antibacterial activity against methicillin-resistant Staphylococcus aureus USA100 after 24 hrs by broth microdilution method; assay type: functional; details: USA100, 24 h; in short: as §3
# Streptococcus pyogenes = test: Antibacterial activity against Streptococcus pyogenes ARC838 after 24 hrs by broth microdilution method; assay type: functional; details: ARC838, 24 h
# In short: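 Broth microdilution per CLSI. Bacterial suspension adjusted to 1×10^6 CFU/mL in cation-adjusted Mueller–Hinton broth and mixed 1:1 with 2-fold serial compound dilutions. Plates incubated at 35 °C with shaking at 140 rpm for 24 h.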
# Candida albicans = test: Antifungal activity against Candida albicans ATCC 90028 after 24 hrs by broth microdilution method; assay type: functional; details: ATCC 90028, 24 h
# Staphylococcus aureus [31] = test: Antibacterial activity against Staphylococcus aureus ATCC 29213 after 24 hrs by broth microdilution method; assay type: functional; details: ATCC 29213, 24 h; in short: as §1
# Staphylococcus aureus [32] = test: Antibacterial activity against Staphylococcus aureus ATCC 29213 after 24 hrs in presence of 2% human albumin by broth microdilution method; assay type: functional; details: ATCC 29213, 24 h
# Streptococcus pneumoniae = test: Antibacterial activity against Streptococcus pneumoniae ATCC 49619 after 24 hrs by broth microdilution method; assay type: functional; details: ATCC 49619, 24 h; in short: as §1
# Enterococcus faecalis = test: Antibacterial activity against Enterococcus faecalis ATCC 29212 after 24 hrs by broth microdilution method; assay type: functional; details: ATCC 29212, 24 h; in short: as §1
# DNA gyrase subunit B = DNA gyrase subunit B (Escherichia coli, UniProt P0AES6); test: Inhibition of Escherichia coli GyrB (1 to 220 residues) expressed in Escherichia coli BL21(DE3)
# [33] = biological target: DNA topoisomerase 4 subunit B (Escherichia coli K-12, UniProt P20083); test: Inhibition of Escherichia coli ParE
# Pseudomonas aeruginosa [34] = test: Antibacterial activity against Pseudomonas aeruginosa PAO1 after 24 hrs by broth microdilution method; assay type: functional; details: PAO1, 24 h; in short: as §1
# Pseudomonas aeruginosa [35] = test: Antibacterial activity against Pseudomonas aeruginosa harboring MexABCDXY deletion mutant after 24 hrs by broth microdilution method; assay type: functional; in short: as §3
# Escherichia coli [36] = test: Antibacterial activity against Escherichia coli after 24 hrs by broth microdilution method; assay type: functional; in short: as §1
# Escherichia coli [37] = test: Antibacterial activity against tolC deficient Escherichia coli after 24 hrs by broth microdilution method; assay type: functional
# In short: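 Broth microdilution per CLSI guidelines. Inoculum adjusted to 1×10^6 CFU/mL in cation-adjusted Mueller–Hinton broth, added 1:1 to 2-fold serial compound dilutions; final DMSO 2.5% v/v. Plates incubated 35 °C, 140 rpm, 24 h.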
# [38] = Dissociation constant, pKa of compound by pH metric method; assay type: physicochemical
# In short: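 Potentiometric (pH-metric) titration on an automated titrator, Gold Standard pH metric assay, run in triplicate.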
# [39] = Growth inhibition of human A549 cells; assay type: cell-based
# Escherichia coli [40] = test: Selectivity ratio of IC50 for Escherichia coli ParE to IC50 for Escherichia coli GyrB (1 to 220 residues) expressed in Escherichia coli BL21(DE3)
# DNA topoisomerase 4 subunit B, sequence (P20083 whole entry): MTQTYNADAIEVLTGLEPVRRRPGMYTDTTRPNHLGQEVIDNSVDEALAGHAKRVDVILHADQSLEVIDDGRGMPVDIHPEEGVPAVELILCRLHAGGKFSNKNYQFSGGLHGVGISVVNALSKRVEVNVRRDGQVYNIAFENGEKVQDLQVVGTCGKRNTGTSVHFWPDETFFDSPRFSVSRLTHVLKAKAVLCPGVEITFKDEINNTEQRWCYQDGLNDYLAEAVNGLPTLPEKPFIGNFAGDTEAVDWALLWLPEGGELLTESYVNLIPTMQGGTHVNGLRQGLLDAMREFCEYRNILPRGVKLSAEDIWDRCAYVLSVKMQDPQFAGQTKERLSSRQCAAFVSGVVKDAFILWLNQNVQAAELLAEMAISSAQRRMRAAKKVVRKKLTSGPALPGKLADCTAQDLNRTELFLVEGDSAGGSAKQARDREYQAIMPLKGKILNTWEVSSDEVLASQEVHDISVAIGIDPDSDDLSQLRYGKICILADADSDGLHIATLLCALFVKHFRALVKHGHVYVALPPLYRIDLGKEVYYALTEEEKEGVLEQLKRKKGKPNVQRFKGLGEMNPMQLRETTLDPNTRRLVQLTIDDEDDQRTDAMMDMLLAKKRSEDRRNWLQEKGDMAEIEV
compound,measurement,setting,value
C[C@@H](O)[C@H]1C(=O)N2C(C(=O)O)=C(S[C@@H]3CN[C@H](C(=O)N(C)C)C3)[C@H](C)[C@H]12 [MEROPENEM],MIC,Pseudomonas aeruginosa [1],0.25 µg/mL
same,MIC,Pseudomonas aeruginosa [2],4 µg/mL
same,MIC,Pseudomonas aeruginosa [3],2 µg/mL
same,MIC,Pseudomonas aeruginosa [4],8 µg/mL
same,MIC,Pseudomonas aeruginosa [5],16 µg/mL
same,MIC,Pseudomonas aeruginosa [6],4 µg/mL
same,MIC,Pseudomonas aeruginosa [7],8 µg/mL
same,MIC,Pseudomonas aeruginosa [8],4 µg/mL
same,MIC,Pseudomonas aeruginosa [9],32 µg/mL
same,MIC,Pseudomonas aeruginosa [10],32 µg/mL
same,MIC,Pseudomonas aeruginosa [11],32 µg/mL
same,MIC,Pseudomonas aeruginosa [12],16 µg/mL
same,MIC,Acinetobacter baumannii [13],16 µg/mL
same,MIC,Acinetobacter baumannii [14],0.25 µg/mL
same,MIC,Acinetobacter baumannii [15],16 µg/mL
same,MIC,Acinetobacter baumannii [16],16 µg/mL
same,MIC,Acinetobacter baumannii [17],32 µg/mL
same,MIC,Acinetobacter baumannii [18],> 64 µg/mL
same,MIC,Acinetobacter baumannii [19],4 µg/mL
same,MIC,Acinetobacter baumannii [20],> 64 µg/mL
same,MIC,Acinetobacter baumannii [21],> 64 µg/mL
same,MIC,Acinetobacter baumannii [22],32 µg/mL
same,MIC,Acinetobacter baumannii [23],4 µg/mL
same,MIC,Acinetobacter baumannii [24],1 µg/mL
same,MIC,Acinetobacter baumannii [25],32 µg/mL
same,MIC,Acinetobacter baumannii [26],16 µg/mL
same,MIC,Acinetobacter baumannii [27],> 64 µg/mL
CC(=O)NC[C@H]1CN(c2ccc(N3CCOCC3)c(F)c2)C(=O)O1 [LINEZOLID],MIC,Acinetobacter baumannii [28],> 64 µg/mL
same,MIC,Klebsiella pneumoniae,> 64 µg/mL
same,MIC,Haemophilus influenzae,4 µg/mL
same,MIC,Enterobacter cloacae,> 64 µg/mL
same,MIC,Staphylococcus aureus [29],0.5 µg/mL
same,MIC,Staphylococcus aureus [30],1 µg/mL
same,MIC,Streptococcus pyogenes,0.5 µg/mL
same,MIC,Candida albicans,> 64 µg/mL
CC(C)(O/N=C(\C(=O)N[C@@H]1C(=O)N2C(C(=O)[O-])=C(C[n+]3ccccc3)CS[C@H]12)c1csc(N)n1)C(=O)O [CEFTAZIDIME],MIC,Acinetobacter baumannii [28],> 32 µg/mL
same,MIC,Klebsiella pneumoniae,0.25 µg/mL
same,MIC,Haemophilus influenzae,0.25 µg/mL
same,MIC,Enterobacter cloacae,> 32 µg/mL
same,MIC,Staphylococcus aureus [31],16 µg/mL
same,MIC,Staphylococcus aureus [32],16 µg/mL
same,MIC,Staphylococcus aureus [29],> 32 µg/mL
same,MIC,Staphylococcus aureus [30],> 32 µg/mL
same,MIC,Streptococcus pneumoniae,0.5 µg/mL
same,MIC,Enterococcus faecalis,> 32 µg/mL
same,MIC,Candida albicans,> 32 µg/mL
CCNC(=O)Nc1cc(-c2nc(C(F)(F)F)cs2)c(-c2cc3ncccc3nc2N2CCN(C)CC2)cn1,IC50,DNA gyrase subunit B,3 nM
same,IC50,[33],400 nM
same,MIC,Pseudomonas aeruginosa [34],> 100 µg/mL
same,MIC,Pseudomonas aeruginosa [35],1.08 µg/mL
same,MIC,Escherichia coli [36],16.8 µg/mL
same,MIC,Escherichia coli [37],1.08 µg/mL
same,pKa,[38],7.4
same,GI50,[39],> 50000 nM
CCNC(=O)Nc1cc(-c2nc(C(F)(F)F)cs2)c(-c2cncc(C(=O)O)c2)cn1,IC50,DNA gyrase subunit B,6 nM
same,IC50,[33],700 nM
same,Ratio IC50,Escherichia coli [40],100
same,MIC,Pseudomonas aeruginosa [34],> 100 µg/mL
same,MIC,Pseudomonas aeruginosa [35],> 100 µg/mL
same,MIC,Escherichia coli [36],> 100 µg/mL
same,MIC,Escherichia coli [37],> 100 µg/mL
same,pKa,[38],3.5
